Records with an inconclusive call do not appear. Calls of active or inactive are those of the source.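 Rule for the calls, unless noted: active = cell viability at or below a set limit in both duplicate runs, the limit being the all-compound median minus 4 SD (cut at about 23% in these data, passing the limit was not always enough); inconclusive = no clear call, values can overlap the other calls; inactive = the rest.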
Tests used:
[1] = S. cerevisiae growth inhibition in permissive medium (OD615), pilot counter-assay for S. cerevisiae lifespan shortening project, permissive growth control (AID 705;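 active = growth inhibition above 25% in both replicates, a cutoff set 3 SD above the mean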); conditions: OD615, 24 h, at 10 µM, stronger effect = higher value
Outline: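 System – S. cerevisiae with engineered DeaD lifespan system · Buffer or medium – SC raffinose/galactose permissive medium · Schedule – cells pre-grown 4 h, then 24 h compound exposure, 30 °C humidified · Technique – culture turbidity as optical density at 615 nm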

[2] = S. cerevisiae growth inhibition in restrictive medium, OD615, pilot screen, restrictive growth control, yeast lifespan reduction project (AID 706;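 active = growth inhibition above a set limit, 3 SD over mean compound inhibition, in both replicates, cut at about 43% in these data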;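 note: modified DeaD lifespan yeast strain shifted to restrictive glucose medium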); conditions: OD615, 48 h, at 10 µM, stronger effect = higher value
Outline: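 Material: engineered S. cerevisiae DeaD strain / Medium: glucose-based CSMM-D restrictive medium / Compound: single dose of 10 µM compound final, 0.25% DMSO / Timing: 4 h pre-incubation, 48 h exposure at 30 °C / Technique: OD615 absorbance reading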

[3] = doxorubicin toxicity protection in MRP-1 cells – H69AR cells, CellTiter-Glo, duplicate, MRP-1 activator project, pilot screen (AID 807;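 active = viability increase at or above a cutoff of the median across tested compounds plus 3 SD, cut at about 8.5% in these data, passing the limit was not always enough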;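 note: compound pretreatment 18-22 h then 72 h combined with doxorubicin; 0% = doxorubicin alone and 100% = vehicle without doxorubicin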); conditions: H69AR viability with doxorubicin, CellTiter-Glo luminescence; at 10 µM; stronger effect = higher value
[4] = viability of HCT116 without oncogenic beta-catenin – human colon tumor cells, pilot screen (AID 823); conditions: HCT116 beta-catenin knockout viability, CellTiter-Glo, 60 h; at 10 µM; stronger effect = lower value;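 note: 0% = wells killed by 20 µM Hyamine and 100% = untreated DMSO cell wells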
[5] = viability of PTEN-null HCT116 cells – cell-based, HCT116 clonal line, CellTiter-Glo, pilot screen (AID 824;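 active = viability at or below 27.92% in each of two runs, the all-compound median minus 4 SD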;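 note: 0% = 20 µM Hyamine control and 100% = vehicle cell control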); conditions: HCT116 PTEN-deleted viability, 60 h, at 10 µM, stronger effect = lower value
[6] = RAM pathway blockade in budding yeast – dse1pr::URA3 reporter, 5-FOA selection, pilot screen (AID 869;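 active = inhibition over a set limit, the all-compound mean plus 3 SD, in both replicate runs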;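 note: 0% = DMSO wells with no growth and 100% = 10 µM 1-NA-PP1 with full growth; RAM network block rescues cells from 5-FOA so hits raise OD615 growth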); conditions: S. cerevisiae dse1pr::URA3 5-FOA growth, OD615, 2 d; at 10 µM; stronger effect = higher value; strain carries analog-sensitive mutant Cbk1 kinase
[7] = RAM signaling pathway blockade in yeast – S. cerevisiae, Pdr1DBD-CYC8 efflux-inhibited sensitized strain, primary screen (AID 1298;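 active = RAM network inhibition above 8.4% in each of two replicates, 3 SD over the compound average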;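 note: 0% = DMSO untreated cells without growth and 100% = 10 µM 1-NA-PP1 full growth; higher means more yeast growth rescued from 5-FOA killing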); conditions: S. cerevisiae cbk1-as DSE1-URA3 strain, 5-FOA growth OD615, 2 d; at 50 µM; stronger effect = higher value

Cn1c(=O)[nH]c(=O)c2c1nc(N1CCCCCC1)n2CCSc1nc2ccccc2o1
inactive: growth inhibition [1] -8.05% | growth inhibition [2] -7.14% | viability increase [3] -3.78% | viability [4] 95.4% | viability [5] 91.3% | inhibition [6] 1.73% | RAM network inhibition [7] 3.18%

O=C(O)c1cc(-c2ccc(Cl)cc2)n[nH]1
inactive: growth inhibition [1] -6.99% | growth inhibition [2] 0.335% | viability increase [3] -0.39% | viability [4] 100% | viability [5] 96% | inhibition [6] 0.27% | RAM network inhibition [7] 0.61%

COc1ccc(NC(=O)CCS(=O)(=O)c2cccc3nonc23)c(OC)c1
inactive: growth inhibition [1] -4.67% | growth inhibition [2] -11.7% | viability increase [3] -2.54% | viability [4] 96.2% | viability [5] 93.8% | inhibition [6] 0.51% | RAM network inhibition [7] 2.06%

COc1ccc(OC)c(C2NC(=O)NC(C)=C2C(=O)Nc2ccc(C)cc2C)c1 (configuration not stated)
inactive: growth inhibition [1] -7.68% | growth inhibition [2] 4.14% | viability increase [3] 0.67% | viability [4] 101% | viability [5] 100% | inhibition [6] 1.77% | RAM network inhibition [7] 2.4%

COc1cc(C2C3=C(CC(c4ccco4)CC3=O)Nc3ccccc3N2C(C)=O)cc(OC)c1OC (configuration not stated)
inactive: growth inhibition [1] -0.74% | growth inhibition [2] 8.4% | viability increase [3] -3.38% | viability [4] 91.8% | viability [5] 89% | inhibition [6] 1.3% | RAM network inhibition [7] 6.7%

COc1ccccc1N1CCN(C(CNS(=O)(=O)c2cccs2)c2cccnc2)CC1 (configuration not stated)
inactive: growth inhibition [1] -6.17% | growth inhibition [2] -25.5% | viability increase [3] -3.42% | viability [4] 87.8% | viability [5] 79.1% | inhibition [6] 1.8% | RAM network inhibition [7] 5.16%

CC(C)OC(=O)CSc1nnc(-c2ccncc2)n1N
inactive: growth inhibition [1] -8.12% | growth inhibition [2] -10.2% | viability increase [3] -2.11% | viability [4] 97.5% | viability [5] 97.1% | inhibition [6] 1.8% | RAM network inhibition [7] 3.83%

CCN(c1ccccc1)S(=O)(=O)c1ccc(N)cc1
inactive: growth inhibition [1] -4.66% | growth inhibition [2] -1.86% | viability increase [3] -1.02% | viability [4] 94.5% | viability [5] 98.1% | inhibition [6] 2.56% | RAM network inhibition [7] 2.68%

Cc1sc2nc(SCC(=O)N3CCCC3)[nH]c(=O)c2c1C
inactive: growth inhibition [1] -0.89% | growth inhibition [2] -6.9% | viability increase [3] -1.34% | viability [4] 104% | viability [5] 98% | inhibition [6] 0.26% | RAM network inhibition [7] 1.77%

CCOc1ccc(C2C(C(=O)NC)=C(C)Nc3nc4ccccc4n32)cc1OC (configuration not stated)
inactive: growth inhibition [1] -4.37% | growth inhibition [2] -0.94% | viability increase [3] 0.24% | viability [4] 98.8% | viability [5] 103% | inhibition [6] 1.18% | RAM network inhibition [7] 2.01%

O=C(NC1CCCc2ccccc21)C1CCC(CNc2c(N3CCOCC3)c(=O)c2=O)CC1 (configuration not stated)
inactive: growth inhibition [1] -6.7% | growth inhibition [2] 7.02% | viability increase [3] -0.75% | viability [4] 105% | viability [5] 107% | inhibition [6] 1.08% | RAM network inhibition [7] 1.43%

O=C(COC(=O)c1cc2ccccc2o1)c1ccccc1
inactive: growth inhibition [1] -8.98% | growth inhibition [2] 2% | viability increase [3] -0.26% | viability [4] 96.9% | viability [5] 98.1% | inhibition [6] -0.115% | RAM network inhibition [7] 2.95%

COc1ccc(Br)cc1/C=N/n1c(C)nnc1C
inactive: growth inhibition [1] -14% | growth inhibition [2] -21% | viability increase [3] -5.21% | viability [4] 66% | viability [5] 67.5% | inhibition [6] 1.7% | RAM network inhibition [7] -0.74%

COc1cc(NC(=O)c2cc(C(C)C)on2)cc(OC)c1OC
inactive: growth inhibition [1] -12.3% | growth inhibition [2] 14.9% | viability increase [3] -1.85% | viability [4] 95.2% | viability [5] 94.5% | inhibition [6] -0.755% | RAM network inhibition [7] -0.99%

COc1ccc(-c2nc(CNS(=O)(=O)c3cc(OC)ccc3OC)cs2)cc1
inactive: growth inhibition [1] 2.43% | growth inhibition [2] 5.36% | viability increase [3] -1.76% | viability [4] 92% | viability [5] 89.7% | inhibition [6] 0.53% | RAM network inhibition [7] 5.82%

CC1(C)CC(=O)C2=C(C1)Nc1ccccc1NC2c1nc2ccccc2[nH]1 (configuration not stated)
inactive: growth inhibition [1] -10.1% | growth inhibition [2] 1.04% | viability increase [3] -3.97% | viability [4] 100% | viability [5] 95.7% | inhibition [6] 1.65% | RAM network inhibition [7] 1.45%

CCCc1nnc(NC(=O)CCC(=O)O)s1
inactive: growth inhibition [1] -4.72% | growth inhibition [2] -1.89% | viability increase [3] -1.02% | viability [4] 92.8% | viability [5] 95.4% | inhibition [6] 0.765% | RAM network inhibition [7] 0%

CCOC(=O)CSc1nc(C)cc(Oc2ccc(=O)n(C)n2)n1
inactive: growth inhibition [1] -17.4% | growth inhibition [2] -8.09% | viability increase [3] 0.54% | viability [4] 102% | viability [5] 97.5% | inhibition [6] 1.12% | RAM network inhibition [7] 0.42%

COC(=O)c1cc(Nc2cc(C)nc3ncnn23)cc(C(=O)OC)c1
inactive: growth inhibition [1] 7.62% | growth inhibition [2] 11% | viability increase [3] -3.2% | viability [4] 108% | viability [5] 97.1% | inhibition [6] 1.31% | RAM network inhibition [7] 1.36%

Fc1cccc(Cl)c1CSc1nnnn1-c1ccc2c(c1)OCO2
inactive: growth inhibition [1] 3.1% | growth inhibition [2] 17.6% | viability increase [3] -5.87% | viability [4] 55.7% | viability [5] 46.4% | inhibition [6] 1.1% | RAM network inhibition [7] 10.2%

CCOC(=O)c1c(C)n(C)c2ccc(OCC(N)=O)cc12
inactive: growth inhibition [1] -3.96% | growth inhibition [2] -11% | viability increase [3] -4.45% | viability [4] 100% | viability [5] 99.3% | inhibition [6] 1.96% | RAM network inhibition [7] 6.79%

CC1=C(NCCc2ccccc2)CCC1=O
inactive: growth inhibition [1] 1.6% | growth inhibition [2] -14.4% | viability increase [3] -2.97% | viability [4] 92% | viability [5] 86.2% | inhibition [6] 1.74% | RAM network inhibition [7] 2.7%

Cc1ccc(-c2nc3cnccn3c2Nc2ccccc2)o1
inactive: growth inhibition [1] 0.205% | growth inhibition [2] 14.9% | viability increase [3] -0.77% | viability [4] 91.2% | viability [5] 84.3% | inhibition [6] 0.995% | RAM network inhibition [7] 1.9%

CCOCCCNC(=O)C(c1ccc(C)cc1)N1CCOCC1 (configuration not stated)
inactive: growth inhibition [1] -11.9% | growth inhibition [2] 2.48% | viability increase [3] -3.18% | viability [4] 93.2% | viability [5] 102% | inhibition [6] 1.84% | RAM network inhibition [7] 1.62%

NC(=O)CC1NC(=O)c2ccccc21 (configuration not stated)
inactive: growth inhibition [1] -11.7% | growth inhibition [2] -6.05% | viability increase [3] 0.12% | viability [4] 91.7% | viability [5] 100% | inhibition [6] 1.28% | RAM network inhibition [7] 3.47%

CC(=O)c1ccc(OCC(C)C)c(CC(C(N)=O)C(N)=O)c1
inactive: growth inhibition [1] 1.42% | growth inhibition [2] -5.6% | viability increase [3] -1.7% | viability [4] 108% | viability [5] 96.1% | inhibition [6] 1.66% | RAM network inhibition [7] -0.2%

COc1ccc(-n2nnc3c(=O)n(CC(=O)OCc4ccccc4)cnc32)cc1
inactive: growth inhibition [1] 0.92% | growth inhibition [2] 1.45% | viability increase [3] -1.76% | viability [4] 98.7% | viability [5] 99.9% | inhibition [6] 1.19% | RAM network inhibition [7] 6.18%

CCSc1nnc(Cn2c(=O)sc3ccccc32)n1-c1ccccc1C
inactive: growth inhibition [1] -2.14% | growth inhibition [2] -4.08% | viability increase [3] -1.61% | viability [4] 93.9% | viability [5] 89.7% | inhibition [6] 1.61% | RAM network inhibition [7] 8.51%

CCCCCn1c(=N)n(CC(O)COc2ccccc2OC)c2ccccc21 (configuration not stated)
active: viability [4] 15.6% | viability [5] 21.9%
inactive: growth inhibition [1] -4.93% | growth inhibition [2] 4.88% | viability increase [3] -7.9% | inhibition [6] -0.235% | RAM network inhibition [7] 0.4%

CC1CCN(c2ncnc3c2cnn3-c2ccccc2)CC1
inactive: growth inhibition [1] 7.81% | growth inhibition [2] 10.9% | viability increase [3] 4.17% | viability [4] 77.8% | viability [5] 87.3% | inhibition [6] 0.495% | RAM network inhibition [7] -1.46%

COC(=O)C1=COC(C)C2CN3CCc4c([nH]c5ccccc45)C3CC12 (configuration not stated)
inactive: growth inhibition [1] -14.5% | growth inhibition [2] 1.04% | viability increase [3] -4.71% | viability [4] 77.4% | viability [5] 86% | inhibition [6] 1.6% | RAM network inhibition [7] 7.8%

O=C(c1ccc(CS(=O)(=O)c2ccc(Br)cc2)o1)N1CCN(c2ccccn2)CC1
inactive: growth inhibition [1] -5.91% | growth inhibition [2] -14.9% | viability increase [3] -3.76% | viability [4] 98.8% | viability [5] 84.4% | inhibition [6] 1.34% | RAM network inhibition [7] 4.8%

Clc1ccc(-c2nnc(N3CCCC3)nn2)cc1
inactive: growth inhibition [1] -7.18% | growth inhibition [2] 4.79% | viability increase [3] -2.71% | viability [4] 86.6% | viability [5] 92.2% | inhibition [6] 0.995% | RAM network inhibition [7] 0.52%

O=C(NCc1cccnc1)C1CC(=O)N(c2ccc(F)cc2)C1 (configuration not stated)
inactive: growth inhibition [1] -18% | growth inhibition [2] -11.7% | viability increase [3] 1.27% | viability [4] 93.8% | viability [5] 101% | inhibition [6] 0.485% | RAM network inhibition [7] 2.83%

Cn1c2c(c(=O)n(C)c1=O)C(c1cc3c(cc1Br)OCO3)CC(=O)N2 (configuration not stated)
inactive: growth inhibition [1] -4.86% | growth inhibition [2] -4.15% | viability increase [3] -0.66% | viability [4] 105% | viability [5] 99% | inhibition [6] -0.625% | RAM network inhibition [7] 4.1%

Cn1c(NC(=O)CC2CCCCC2)cc(=O)n(C)c1=O
inactive: growth inhibition [1] -14% | growth inhibition [2] -21.6% | viability increase [3] -0.04% | viability [4] 93.3% | viability [5] 87% | inhibition [6] 0.43% | RAM network inhibition [7] -0.37%

— PubChem BioAssay
